Test results: BindingDB's records for doi:10.1021/jm00346a020 (1982)

Key:
Dihydrofolate reductase [1] = molecular target: T1, Dihydrofolate reductase (Bos taurus, UniProt P00376); assay: Inhibitory activity against bovine liver Dihydrofolate reductase at pH 7.2.
T1 sequence (P00376 whole entry): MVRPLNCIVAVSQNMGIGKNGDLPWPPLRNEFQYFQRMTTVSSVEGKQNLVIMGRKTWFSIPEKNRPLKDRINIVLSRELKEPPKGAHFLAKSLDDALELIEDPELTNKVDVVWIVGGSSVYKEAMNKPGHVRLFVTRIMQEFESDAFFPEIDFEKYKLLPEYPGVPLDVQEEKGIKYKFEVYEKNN
In short: (§1)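 DHFR from chicken liver and from bovine liver, each assayed at pH 7.2 by the group's earlier-reported inhibition procedure. Potency is expressed as an apparent inhibition constant, reported as log(1/Ki app).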

Dihydrofolate reductase [2] = molecular target: T1, Dihydrofolate reductase; assay: Inhibitory activity against bovine liver dihydrofolate reductase at pH 7.2.
Dihydrofolate reductase [3] = molecular target: T2, Dihydrofolate reductase (Gallus gallus, UniProt P00378); assay: Inhibitory activity against chicken dihydrofolate reductase at pH 7.2.
T2 sequence (P00378 whole entry): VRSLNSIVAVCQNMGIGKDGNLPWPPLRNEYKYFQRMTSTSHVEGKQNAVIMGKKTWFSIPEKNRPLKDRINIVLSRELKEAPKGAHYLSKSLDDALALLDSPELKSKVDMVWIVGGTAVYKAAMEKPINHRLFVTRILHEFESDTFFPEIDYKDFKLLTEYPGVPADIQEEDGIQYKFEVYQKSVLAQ

Dihydrofolate reductase [4] = molecular target: T2, Dihydrofolate reductase; assay: Inhibitory activity against chicken Dihydrofolate reductase at pH 7.2.; in short: as §1

Structure (SMILES) | Ki (Dihydrofolate reductase [2]) [µM] | Ki (Dihydrofolate reductase [3]) [µM] | further results
Nc1ncc(Cc2cc(O)cc(O)c2)c(N)n1 | – | – | Ki (Dihydrofolate reductase [1]): 407 µM
COc1ccc(Cc2cnc(N)nc2N)cc1 [5-(4-Methoxy-benzyl)-pyrimidine-2,4-diamine] | 4.47 | – | –
Nc1ncc(Cc2ccc([N+](=O)[O-])cc2)c(N)n1 | 3.72 | 42.7 | –
Cc1cccc(Cc2cnc(N)nc2N)c1 | – | 19.1 | –
Nc1ncc(Cc2ccc(F)cc2)c(N)n1 | 3.09 | 16.2 | –
Nc1ncc(Cc2ccc(O)c(O)c2)c(N)n1 | 25.7 | – | –
CC(=O)Nc1ccc(Cc2cnc(N)nc2N)cc1 | – | 55 | –
NC(=O)COc1cccc(Cc2cnc(N)nc2N)c1 | – | – | Ki (Dihydrofolate reductase [1]): 5.37 µM
COCCOc1cccc(Cc2cnc(N)nc2N)c1 | – | – | Ki (Dihydrofolate reductase [4]): 14.8 µM; Ki (Dihydrofolate reductase [1]): 2.63 µM
Nc1ncc(Cc2ccc(OC(F)(F)F)cc2)c(N)n1 | – | 55 | –
COCCOc1ccc(Cc2cnc(N)nc2N)cc1OCCOC | – | – | Ki (Dihydrofolate reductase [1]): 6.76 µM
COCCOc1ccc(Cc2cnc(N)nc2N)cc1 | – | – | Ki (Dihydrofolate reductase [1]): 4.9 µM
Nc1ncc(Cc2ccc(Br)cc2)c(N)n1 | 3.8 | – | –
Nc1ncc(Cc2ccc(Cl)cc2)c(N)n1 | 2.51 | – | –
CCCCCCCOc1ccc(Cc2cnc(N)nc2N)cc1 [5-(4-Heptyloxy-benzyl)-pyrimidine-2,4-diamine] | – | – | Ki (Dihydrofolate reductase [1]): 3.55 µM
CCCCOCc1cccc(Cc2cnc(N)nc2N)c1 | – | 6.76 | –
Nc1ncc(Cc2cccc(Cl)c2)c(N)n1 | 1.59 | 9.77 | –
COc1ccc(Cc2cnc(N)nc2N)cc1OC [Diaveridine] | 2.19 | 34.7 | –
CCCCCCOc1ccc(Cc2cnc(N)nc2N)cc1 | – | – | Ki (Dihydrofolate reductase [1]): 2.82 µM
CC(=O)Nc1ccc(Cc2cnc(N)nc2N)cc1[N+](=O)[O-] | 2.82 | – | –
Nc1ncc(Cc2cccc(F)c2)c(N)n1 | – | 20 | –
Nc1ncc(Cc2cccc(I)c2)c(N)n1 | – | 16.2 | –
Nc1ncc(Cc2cccc(Br)c2)c(N)n1 | 1.55 | – | –
CN(C)c1ccc(Cc2cnc(N)nc2N)cc1 | 6.17 | 97.7 | –
Nc1ccc(Cc2cnc(N)nc2N)cc1 | 11 | – | –
Nc1ncc(Cc2ccccc2)c(N)n1 | – | 19.5 | –
COc1ccc(Cc2cnc(N)nc2N)cc1C(F)(F)F | – | 10.2 | –
Nc1ncc(Cc2cccc(C(F)(F)F)c2)c(N)n1 | 1.66 | – | –
COCCOc1c(OC)cc(Cc2cnc(N)nc2N)cc1OC [5-[3,5-Dimethoxy-4-(2-methoxy-ethoxy)-benzyl]-pyrimidine-2,4-diamine] | – | 229 | –
Cc1ccc(Cc2cnc(N)nc2N)cc1 | 5.37 | – | –
